NPY Y2 blocker: blocks the human neuropeptide Y Y2 receptor; inhibition, % at 2.7 µM; NPY-Y2 expressing cells, antagonist mode; P49146; 140,000 compounds, 0.99% hits; in the data active = inhibition above about 17%
m-calpain inh: calpain II (pig) inhibition. purified calpain II, fluorogenic peptide substrate, 30 min. 220,000 compounds, 0.37% hits. inhibition, % at 16 µM;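 active = inhibition above about 50%, limit read from the data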
NPY-Y1 antag: blocks the human neuropeptide Y Y1 receptor; P25929; HEK293-CNG Y1 cells, membrane potential fluorescence; NPY at EC95, then isoproterenol; inhibition, % at 3.6 µM; 200,000 compounds, 1% hits; AID 1040;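 active = inhibition above the campaign mean inhibition of all tested compounds plus 3 SD, cut at about 20% in these data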
Target sequence (P25929 whole entry, looked up): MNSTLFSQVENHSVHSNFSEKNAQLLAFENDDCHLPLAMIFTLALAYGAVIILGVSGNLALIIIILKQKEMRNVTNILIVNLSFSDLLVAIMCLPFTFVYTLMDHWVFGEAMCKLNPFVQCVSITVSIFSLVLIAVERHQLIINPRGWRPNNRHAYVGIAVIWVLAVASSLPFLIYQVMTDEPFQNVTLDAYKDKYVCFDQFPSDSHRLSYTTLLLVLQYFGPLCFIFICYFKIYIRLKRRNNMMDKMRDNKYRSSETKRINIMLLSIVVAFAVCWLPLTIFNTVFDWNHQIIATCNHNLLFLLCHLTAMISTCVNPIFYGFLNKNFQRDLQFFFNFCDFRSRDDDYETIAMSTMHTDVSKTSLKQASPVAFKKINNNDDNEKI
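System: HEK293 cells with Y1 receptor plus CNG channel / Probe or stimulus: NPY 25 nM then isoproterenol 1 µM plus Ro 20-1724 25 µM / Compound: one concentration, 3.6 µM, in 0.4% DMSO / Schedule: compound incubation 1 h at room temperature, readout 45 min post-stimulation / Measured by: membrane potential fluorescence / Read-out: % inhibition of NPY effect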
Tb hexokinase: T. brucei hexokinase 1 inhibition; recombinant TbHK1, G6PDH-coupled NADH A340; inhibition, % at 10 µM; 220,000 compounds, 0.11% hits; AID 1430;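 active = inhibition of 50% or more in the single-dose primary screen; inactive = inhibition below 50%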
NPY2 pot ag: human NPY-Y2 potentiation or agonism, primary screen | cells expressing NPY-Y2, potentiator/agonist read-out | activation, % at 3.6 µM | P49146 | 220,000 compounds, 0.45% hits; in the data active = activation above about 27%;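 also: cells stimulated with NPY near EC25 plus isoproterenol at EC100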
NPY-Y1 PAM-ag: potentiators or agonists of human neuropeptide Y receptor Y1; P25929; NPY-Y1 expressing cells, potentiator/agonist activation; activation, % at 3.6 µM; 220,000 compounds, 0.37% hits; AID 1304; in the data active = activation above about 33%, passing the limit was not always enough;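 also: cells stimulated with NPY at EC10 then isoproterenol at EC100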
Hits are given with their value. A selection: hits, their analogues and other compounds. The true share with any hit is near 2.3%.

`CCN1CCN(c2cc(C)c3cc(NC(=S)NCc4cccs4)ccc3n2)CC1` gave m-calpain inh 51, NPY-Y1 antag inactive, Tb hexokinase inactive, NPY2 pot ag inactive and NPY-Y1 PAM-ag inactive.
`COCCn1c(C)cc(C(=O)COC(=O)CNC(=O)c2ccccc2)c1C` gave NPY Y2 blocker inactive, m-calpain inh 59, NPY-Y1 antag inactive, Tb hexokinase inactive, NPY2 pot ag inactive and NPY-Y1 PAM-ag inactive.
For Cc1c(Cl)cccc1NC(=S)N1CCN(C(=O)C2CCCO2)CC1 (configuration not stated) the results were NPY Y2 blocker inactive, m-calpain inh inactive, NPY-Y1 antag inactive, Tb hexokinase inactive, NPY2 pot ag inactive and NPY-Y1 PAM-ag inactive.
For Cc1nc(N2CCOCC2)c2c(C)c(C(=O)Nc3ccccc3C(F)(F)F)sc2n1 the results were m-calpain inh inactive, NPY-Y1 antag 20, Tb hexokinase inactive, NPY2 pot ag inactive and NPY-Y1 PAM-ag inactive.
Cc1ccccc1/C=c1\s/c(=C\C(=O)C(C)(C)C)[nH]c1=O was read as NPY Y2 blocker 24.0, m-calpain inh inactive, NPY-Y1 antag 21.8, Tb hexokinase inactive, NPY2 pot ag inactive and NPY-Y1 PAM-ag inactive.
Screening CC(C)C1CC(CCN)(Cc2ccccc2)CCO1 (configuration not stated) returned m-calpain inh inactive, NPY-Y1 antag inactive, Tb hexokinase inactive, NPY2 pot ag inactive and NPY-Y1 PAM-ag inactive.
N=c1c2c(-c3ccccc3)c(-c3ccccc3)n(Cc3ccco3)c2ncn1CCCO was read as m-calpain inh inactive, Tb hexokinase inactive, NPY2 pot ag inactive and NPY-Y1 PAM-ag inactive.
`COC(=O)c1ccc(C(=O)N2CCCC(CNC(=O)c3ccccc3Cl)C2)cc1` (configuration not stated) gave m-calpain inh inactive, NPY-Y1 antag inactive, Tb hexokinase inactive, NPY2 pot ag inactive and NPY-Y1 PAM-ag inactive.
Cc1cc(OC(=O)c2ccc(S(=O)(=O)N(C)C)cc2)c([N+](=O)[O-])c(=O)[nH]1 was read as m-calpain inh inactive, NPY-Y1 antag inactive, Tb hexokinase inactive, NPY2 pot ag inactive and NPY-Y1 PAM-ag inactive.
COc1cc(Br)cc(CNc2ccc(F)c([N+](=O)[O-])c2)c1O was read as m-calpain inh 91, NPY-Y1 antag inactive, Tb hexokinase inactive, NPY2 pot ag inactive and NPY-Y1 PAM-ag inactive.
N#CC(C#N)=C1NC2(CCCCC2)Cc2ccccc21 was read as m-calpain inh inactive, Tb hexokinase inactive, NPY2 pot ag inactive and NPY-Y1 PAM-ag inactive.
CCOc1cc(/C=N/Nc2ccccc2Cl)ccc1OCC(=O)O was read as NPY Y2 blocker inactive, m-calpain inh inactive, NPY-Y1 antag inactive, Tb hexokinase inactive, NPY2 pot ag inactive and NPY-Y1 PAM-ag inactive.
CCN(CC)C(=O)CSc1nc2c(sc(=S)n2-c2ccccc2)c(=O)[nH]1 was read as m-calpain inh inactive, NPY-Y1 antag inactive, Tb hexokinase inactive, NPY2 pot ag inactive and NPY-Y1 PAM-ag inactive.
Screening CCCCN(CCCC)CC(O)COc1ccccc1Br (configuration not stated) returned NPY Y2 blocker 26, m-calpain inh inactive, NPY-Y1 antag 40, Tb hexokinase inactive, NPY2 pot ag inactive and NPY-Y1 PAM-ag inactive.
`CCOC(=O)N1CCN(c2ccc(Cl)c(Cl)c2)CC1` gave NPY Y2 blocker inactive, m-calpain inh inactive, NPY-Y1 antag inactive, Tb hexokinase inactive, NPY2 pot ag inactive and NPY-Y1 PAM-ag inactive.
O=C(CCCCCN1C(=O)c2ccccc2C1=O)Nc1ccc(S(=O)(=O)N2CCCCC2)cc1 was read as NPY Y2 blocker inactive, m-calpain inh 53.4, NPY-Y1 antag inactive, Tb hexokinase inactive, NPY2 pot ag inactive and NPY-Y1 PAM-ag inactive.
`O=C(N/N=C/c1ccco1)c1cccc(N2Cc3ccccc3C2)c1` gave m-calpain inh inactive, NPY-Y1 antag inactive, Tb hexokinase inactive, NPY2 pot ag inactive and NPY-Y1 PAM-ag inactive.
COc1cccc(-c2[nH]nc3c2C(c2ccc(C)o2)C(C#N)=C(N)O3)c1 (configuration not stated) was read as NPY Y2 blocker 21.1, m-calpain inh inactive, NPY-Y1 antag 28.5, Tb hexokinase inactive, NPY2 pot ag inactive and NPY-Y1 PAM-ag inactive.
`CCOC(=O)C(=CNc1cccc(C)c1C)C(=O)OCC` gave NPY Y2 blocker inactive, m-calpain inh 52, NPY-Y1 antag inactive, Tb hexokinase inactive, NPY2 pot ag inactive and NPY-Y1 PAM-ag inactive.
For c1ccc(CCCCNCC2COc3ccccc3O2)cc1 (configuration not stated) the results were m-calpain inh inactive, NPY-Y1 antag 20.3, Tb hexokinase inactive, NPY2 pot ag inactive and NPY-Y1 PAM-ag inactive.
For O=C(NCc1cccnc1)c1ccccc1CCc1ccccc1 the results were m-calpain inh 50, NPY-Y1 antag inactive, Tb hexokinase inactive, NPY2 pot ag inactive and NPY-Y1 PAM-ag inactive.
For N=c1c2c(-c3ccccc3)c(-c3ccccc3)n(Cc3ccco3)c2ncn1CCO the results were NPY Y2 blocker 63, m-calpain inh inactive, NPY-Y1 antag 38, Tb hexokinase inactive, NPY2 pot ag inactive and NPY-Y1 PAM-ag inactive.
For COc1ccc(-c2nnc(SCc3ncc(-c4ccccc4)o3)o2)cc1 the results were NPY Y2 blocker 21, m-calpain inh inactive, NPY-Y1 antag 21, Tb hexokinase inactive, NPY2 pot ag inactive and NPY-Y1 PAM-ag inactive.
Cn1cnnc1SCc1ccccc1[N+](=O)[O-] was read as m-calpain inh inactive, Tb hexokinase inactive, NPY2 pot ag inactive and NPY-Y1 PAM-ag inactive.
COc1ccc(N2CCN(C(=O)c3cc4c(s3)-c3ccccc3S(=O)(=O)C4)CC2)cc1 was read as m-calpain inh inactive, Tb hexokinase inactive, NPY2 pot ag 67 and NPY-Y1 PAM-ag 81.
Screening CCOc1ccc(NC(=O)CC2C(=O)N(c3ccccc3)C(=O)N2CCc2cccs2)cc1 (configuration not stated) returned NPY Y2 blocker inactive, m-calpain inh inactive, NPY-Y1 antag inactive, Tb hexokinase inactive, NPY2 pot ag inactive and NPY-Y1 PAM-ag inactive.
Screening Nc1ncnc2c1ncn2[C@@H]1O[C@H](CO)[C@@H](O)[C@H]1O returned NPY Y2 blocker inactive, m-calpain inh inactive, NPY-Y1 antag inactive, Tb hexokinase inactive, NPY2 pot ag inactive and NPY-Y1 PAM-ag inactive.
For O=C(CSCc1ccc(Br)cc1)N1CCCC1 the results were m-calpain inh inactive, NPY-Y1 antag inactive, Tb hexokinase inactive, NPY2 pot ag inactive and NPY-Y1 PAM-ag inactive.
Screening Cc1csc2nc(CSc3nncn3-c3ccccc3)c(Br)n12 returned NPY Y2 blocker inactive, m-calpain inh inactive, NPY-Y1 antag inactive, Tb hexokinase inactive, NPY2 pot ag inactive and NPY-Y1 PAM-ag inactive.
For Cc1nc(N2CCCCC2)c(C#N)c(C)c1[N+](=O)[O-] the results were m-calpain inh inactive, NPY-Y1 antag inactive, Tb hexokinase inactive, NPY2 pot ag inactive and NPY-Y1 PAM-ag inactive.
Screening O=C1NN=C(c2ccc(Cl)cc2)CC1c1cccc(Br)c1 (configuration not stated) returned m-calpain inh 54, NPY-Y1 antag inactive, Tb hexokinase inactive, NPY2 pot ag inactive and NPY-Y1 PAM-ag inactive.
`CCCCCOc1ccc(Br)cc1CSC(=N)N` gave NPY Y2 blocker 35, m-calpain inh inactive, NPY-Y1 antag 46, Tb hexokinase inactive, NPY2 pot ag inactive and NPY-Y1 PAM-ag inactive.

Compound activity (PubChem BioAssay)
